Measured values from ChEMBL document CHEMBL4152298, “Total synthesis of acylphloroglucinols and their antibacterial activities against clinical isolates of multi-drug resistant (MDR) and methicillin-resistant strains of Staphylococcus aureus” (2018).
≈ marks a conversion by molar mass, not a printed value.

Experiments:
Format in all cases: functional
Staphylococcus aureus [1] = assay: Antibacterial activity against Staphylococcus aureus SA1199B over-expressing NorA by MTT dye based assay
Method in brief: (§1)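 Strains grown on nutrient agar for 24 h at 37 °C before testing. Compounds dissolved in DMSO, diluted in MHB to 512 mg/L stock. Two-fold serial broth microdilution in MHB, final 128 to 0.25 mg/L in the initial evaluation. Final DMSO 1.56% to 0.0031% v/v. Inoculum 5×10^5 cfu/mL, 37 °C incubation, duplicates. MTT added for 20 min. MIC is the lowest concentration with no colour change.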

Staphylococcus aureus [2] = assay: Antibacterial activity against methicillin-resistant Staphylococcus aureus isolate XU212 harboring TetK tetracycline efflux pump by MTT dye based assay; method in brief: as §1
Staphylococcus aureus [3] = assay: Antibacterial activity against Staphylococcus aureus ATCC 25923 by MTT dye based assay; method in brief: as §1
Staphylococcus aureus [4] = assay: Antibacterial activity against Staphylococcus aureus RN4220 harboring MsrA macrolide efflux protein by MTT dye based assay; method in brief: as §1
Staphylococcus aureus [5] = assay: Antibacterial activity against methicillin-resistant Staphylococcus aureus EMRSA15 by MTT dye based assay; method in brief: as §1
Staphylococcus aureus [6] = assay: Antibacterial activity against methicillin-resistant Staphylococcus aureus EMRSA16 by MTT dye based assay; method in brief: as §1

| SMILES | MIC (Staphylococcus aureus [1]) [µg/mL] | MIC (Staphylococcus aureus [2]) [µg/mL] | MIC (Staphylococcus aureus [3]) [µg/mL] | MIC (Staphylococcus aureus [4]) [µg/mL] | MIC (Staphylococcus aureus [5]) [µg/mL] | MIC (Staphylococcus aureus [6]) [µg/mL] |
| --- | --- | --- | --- | --- | --- | --- |
| CC(C)=CCC/C(C)=C/COc1cc(O)cc(O)c1C(=O)c1ccccc1 | 1 (≈ 2.73 µM) | 1 (≈ 2.73 µM) | 1 (≈ 2.73 µM) | 1 (≈ 2.73 µM) | 1 (≈ 2.73 µM) | 0.5 (≈ 1.36 µM) |
| CCCC(=O)c1c(O)cc(O)cc1OC/C=C(\C)CCC=C(C)C | 2 (≈ 6.02 µM) | 2 (≈ 6.02 µM) | 2 (≈ 6.02 µM) | 2 (≈ 6.02 µM) | 2 (≈ 6.02 µM) | 1 (≈ 3.01 µM) |
| CCCCCCCCCCCCCCCCCC(=O)c1c(O)cc(O)cc1OC/C=C(\C)CCC=C(C)C | > 512 | > 512 | > 512 | > 512 | > 512 | > 512 |
| CC[C@H](C)C(=O)c1c(O)cc(O)cc1OC/C=C(\C)CC/C=C(\C)CCC=C(C)C | > 512 | > 512 | > 512 | > 512 | > 512 | > 512 |
| CCCCCCCCOc1cc(O)cc(O)c1C(=O)[C@@H](C)CC | 0.25 to 0.5 (≈ 0.775 to 1.55 µM) | 0.5 (≈ 1.55 µM) | 0.25 to 0.5 (≈ 0.775 to 1.55 µM) | 0.5 (≈ 1.55 µM) | 0.5 (≈ 1.55 µM) | 0.25 (≈ 0.775 µM) |
| CC[C@H](C)C(=O)c1c(O)cc(O)cc1OC/C=C(\C)CCC=C(C)C [OLYMPICIN A] | 1 (≈ 2.89 µM) | 0.5 (≈ 1.44 µM) | 1 (≈ 2.89 µM) | 1 (≈ 2.89 µM) | 1 (≈ 2.89 µM) | 0.5 (≈ 1.44 µM) |
| CCn1cc(C(=O)O)c(=O)c2cc(F)c(N3CCNCC3)cc21 [NORFLOXACIN] | 32 (≈ 100 µM) | 8 (≈ 25.1 µM) | 0.5 (≈ 1.57 µM) | 0.5 (≈ 1.57 µM) | 0.5 (≈ 1.57 µM) | 256 (≈ 802 µM) |
| CCCCCCCCCCCCCCCCCCOc1cc(O)cc(O)c1C(=O)[C@@H](C)CC | > 512 | > 512 | > 512 | > 512 | > 512 | > 512 |
| CC[C@H](C)C(=O)c1c(O)cc(O)cc1OCc1ccccc1 | 8 (≈ 26.6 µM) | 4 (≈ 13.3 µM) | 4 (≈ 13.3 µM) | 4 to 8 (≈ 13.3 to 26.6 µM) | 8 (≈ 26.6 µM) | 4 (≈ 13.3 µM) |
| CN[C@H](CC(C)C)C(=O)N[C@H]1C(=O)N[C@@H](CC(N)=O)C(=O)N[C@H]2C(=O)N[C@H]3C(=O)N[C@H](C(=O)N[C@H](C(=O)O)c4cc(O)cc(O)c4-c4cc3ccc4O)[C@H](O)c3ccc(c(Cl)c3)Oc3cc2cc(c3O[C@@H]2O[C@H](CO)[C@@H](O)[C@H](O)[C@H]2O[C@H]2C[C@](C)(N)[C@H](O)[C@H](C)O2)Oc2ccc(cc2Cl)[C@H]1O [VANCOMYCIN] | 0.25 (≈ 0.173 µM) |  | 0.25 (≈ 0.173 µM) |  | 0.25 (≈ 0.173 µM) | 0.25 (≈ 0.173 µM) |
| CC[C@H](C)C(=O)c1c(O)cc(O)cc1OCC=C(C)C | 16 (≈ 57.5 µM) | 4 to 8 (≈ 14.4 to 28.7 µM) | 8 (≈ 28.7 µM) | 8 (≈ 28.7 µM) | 16 (≈ 57.5 µM) | 4 (≈ 14.4 µM) |
| CCC(=O)c1c(O)cc(O)cc1OC/C=C(\C)CCC=C(C)C | 2 (≈ 6.28 µM) | 1 (≈ 3.14 µM) | 2 (≈ 6.28 µM) | 1 (≈ 3.14 µM) | 2 (≈ 6.28 µM) | 1 (≈ 3.14 µM) |
| CCCCCCCCCC(=O)c1c(O)cc(O)cc1OC/C=C(\C)CCC=C(C)C | 512 (≈ 1230 µM) | 64 (≈ 154 µM) | 512 (≈ 1230 µM) | 256 (≈ 614 µM) | 512 (≈ 1230 µM) | 64 (≈ 154 µM) |
| CCCCCCCCCCOc1cc(O)cc(O)c1C(=O)[C@@H](C)CC | 2 (≈ 5.71 µM) | 2 to 4 (≈ 5.71 to 11.4 µM) | 1 to 2 (≈ 2.85 to 5.71 µM) | 1 (≈ 2.85 µM) | 0.5 to 1 (≈ 1.43 to 2.85 µM) | 0.25 (≈ 0.713 µM) |
| CCCCCCCCCCCCOc1cc(O)cc(O)c1C(=O)[C@@H](C)CC | 16 (≈ 42.3 µM) | 64 (≈ 169 µM) | 128 (≈ 338 µM) | 8 (≈ 21.1 µM) | 16 (≈ 42.3 µM) | 16 (≈ 42.3 µM) |
| CC[C@H](C)C(=O)c1c(O)cc(O)cc1OCCC(C)CCCC(C)C (some centres not stated) | 0.5 to 1 (≈ 1.43 to 2.85 µM) | 1 (≈ 2.85 µM) | 1 (≈ 2.85 µM) | 0.5 (≈ 1.43 µM) | 0.5 to 1 (≈ 1.43 to 2.85 µM) | 0.25 (≈ 0.713 µM) |
| CCCCC(=O)c1c(O)cc(O)cc1OC/C=C(\C)CCC=C(C)C | 1 (≈ 2.89 µM) | 0.5 (≈ 1.44 µM) | 0.5 (≈ 1.44 µM) | 0.5 (≈ 1.44 µM) | 1 (≈ 2.89 µM) | 0.5 (≈ 1.44 µM) |
| CC(=O)c1c(O)cc(O)cc1OC/C=C(\C)CCC=C(C)C | 8 (≈ 26.3 µM) | 8 (≈ 26.3 µM) | 16 (≈ 52.6 µM) | 8 (≈ 26.3 µM) | 16 (≈ 52.6 µM) | 4 (≈ 13.1 µM) |
| CC[C@H](C)C(=O)c1c(O)cc(O)cc1OCCC(C)C | 2 (≈ 7.13 µM) | 4 (≈ 14.3 µM) | 2 (≈ 7.13 µM) | 2 (≈ 7.13 µM) | 2 to 4 (≈ 7.13 to 14.3 µM) | 2 to 4 (≈ 7.13 to 14.3 µM) |
